According to ChEMBL document CHEMBL2040739, “Effect of phosphodiesterase 7 (PDE7) inhibitors in experimental autoimmune encephalomyelitis mice. Discovery of a new chemically diverse family of compounds” (J Med Chem, 2012):
Blank lines part the entries; values can stand above or below the compound they belong to. Active and inactive are the calls of the source. No cut-off for these calls is given here.

What was measured:
[1] = molecular target: T1, High affinity 3',5'-cyclic-AMP phosphodiesterase 7A (Homo sapiens, UniProt Q13946); experiment: Inhibition of human recombinant PDE7A1-mediated [3H]cAMP hydrolysis at 10 uM after 20 mins by scintillation proximity assay
T1 sequence (Q13946 whole entry): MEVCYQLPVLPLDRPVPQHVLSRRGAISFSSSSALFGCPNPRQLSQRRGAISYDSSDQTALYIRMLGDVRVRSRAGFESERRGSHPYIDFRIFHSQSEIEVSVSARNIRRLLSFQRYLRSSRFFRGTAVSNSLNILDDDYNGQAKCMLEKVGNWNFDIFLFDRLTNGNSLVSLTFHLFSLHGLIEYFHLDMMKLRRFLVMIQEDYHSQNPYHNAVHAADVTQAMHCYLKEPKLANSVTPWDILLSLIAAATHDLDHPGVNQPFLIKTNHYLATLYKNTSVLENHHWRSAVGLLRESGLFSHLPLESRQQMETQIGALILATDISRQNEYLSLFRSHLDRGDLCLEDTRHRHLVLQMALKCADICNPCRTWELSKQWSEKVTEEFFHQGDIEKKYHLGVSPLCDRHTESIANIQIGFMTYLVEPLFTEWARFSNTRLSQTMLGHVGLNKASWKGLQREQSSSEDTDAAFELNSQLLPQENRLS
Summary of the method: (§1)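 Scintillation proximity assay with human recombinant full-length enzyme: PDE7A1 or PDE3A at 0.02 unit, or PDE7B at 0.5 unit. Enzyme incubated with 5 nCi [3H]cAMP for 20 min at 30 °C. SPA beads added, shaken 1 h at room temperature, then settled 30 min before counting. Single-point screens at 10 μM run in duplicate. IC50 from a sigmoidal dose−response fit.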

[2] = molecular target: T1, High affinity 3',5'-cyclic-AMP phosphodiesterase 7A; experiment: Inhibition of human recombinant PDE7A1-mediated [3H]cAMP hydrolysis after 20 mins by scintillation proximity assay; summary of the method: as §1
Astrocyte [3] = experiment: Antiinflammatory activity in rat astrocytes assessed as inhibition of LPS-induced nitrite production at 30 uM incubated for 1 hr prior to LPS-challenge measured after 24 hrs by Griess method; assay type: functional, cell-based
Summary of the method: (§2)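 Glial cells from neonatal rat cerebral cortex; microglia and astrocytes separated by shaking and cultured 1 week. Purity >98% by OX42 and GFAP staining. Microglia kept with 10 ng/mL GM-CSF. Cells given compound for 1 h, then LPS (10 μg/mL) for 24 h. Nitrite in the supernatant measured by Griess reaction at 492/540 nm. Mean ± SD of six replications in three experiments.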

[4] = molecular target: T2, High affinity 3',5'-cyclic-AMP phosphodiesterase 7A (Mus musculus) (UniProt P70453); experiment: Inhibition of PDE7A1 in mouse RAW cells assessed as increase in cAMP level at 10 to 30 uM after 60 mins by enzyme immunoassay; assay type: cell-based
T2 sequence (whole entry): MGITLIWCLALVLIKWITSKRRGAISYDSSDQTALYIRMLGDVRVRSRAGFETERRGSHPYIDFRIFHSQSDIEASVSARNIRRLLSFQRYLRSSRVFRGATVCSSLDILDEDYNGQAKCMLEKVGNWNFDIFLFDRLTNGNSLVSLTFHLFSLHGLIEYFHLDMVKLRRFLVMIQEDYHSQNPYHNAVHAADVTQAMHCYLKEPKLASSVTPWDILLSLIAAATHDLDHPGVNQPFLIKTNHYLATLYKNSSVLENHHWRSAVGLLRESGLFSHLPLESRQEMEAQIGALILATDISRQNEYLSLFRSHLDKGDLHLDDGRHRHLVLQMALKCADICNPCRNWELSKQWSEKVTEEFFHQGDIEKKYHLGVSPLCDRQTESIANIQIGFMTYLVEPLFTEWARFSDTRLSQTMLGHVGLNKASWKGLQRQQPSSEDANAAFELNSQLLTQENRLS
Summary of the method: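 RAW cells seeded at 3 × 10^4 per well and incubated overnight. Compound added for 60 min at 10 or 30 μM. Intracellular cAMP quantified by enzyme immunoassay kit.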

Microglia [5] = experiment: Antiinflammatory activity in rat microglia cells assessed as inhibition of LPS-induced nitrite production at 30 uM incubated for 1 hr prior to LPS-challenge measured after 24 hrs by Griess method; assay type: functional, cell-based; summary of the method: as §2
Astrocyte [6] = experiment: Antiinflammatory activity in rat astrocytes assessed as inhibition of LPS-induced nitrite production at 5 to 10 uM incubated for 1 hr prior to LPS-challenge measured after 24 hrs by Griess method; assay type: functional, cell-based; summary of the method: as §2
[7] = Cytotoxicity against rat astrocytes at 5 to 10 uM after 16 hrs by MTT assay; assay type: cell-based; details: astrocyte
Summary of the method: (§3)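 Primary neonatal rat cortical astrocytes or microglia, after 1 week in culture, exposed to compound for 16 h. MTT at 0.5 mg/mL for 4 h, then solubilized in 10% SDS/0.01 M HCl for 12 h in the dark. Absorbance read at 595 nm. Six replications in three experiments.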

[8] = molecular target: T3, cGMP-inhibited 3',5'-cyclic phosphodiesterase 3A (Homo sapiens, UniProt Q14432); experiment: Inhibition of human recombinant PDE3A-mediated [3H]cAMP hydrolysis after 20 mins by scintillation proximity assay; summary of the method: as §1
T3 sequence (Q14432 whole entry): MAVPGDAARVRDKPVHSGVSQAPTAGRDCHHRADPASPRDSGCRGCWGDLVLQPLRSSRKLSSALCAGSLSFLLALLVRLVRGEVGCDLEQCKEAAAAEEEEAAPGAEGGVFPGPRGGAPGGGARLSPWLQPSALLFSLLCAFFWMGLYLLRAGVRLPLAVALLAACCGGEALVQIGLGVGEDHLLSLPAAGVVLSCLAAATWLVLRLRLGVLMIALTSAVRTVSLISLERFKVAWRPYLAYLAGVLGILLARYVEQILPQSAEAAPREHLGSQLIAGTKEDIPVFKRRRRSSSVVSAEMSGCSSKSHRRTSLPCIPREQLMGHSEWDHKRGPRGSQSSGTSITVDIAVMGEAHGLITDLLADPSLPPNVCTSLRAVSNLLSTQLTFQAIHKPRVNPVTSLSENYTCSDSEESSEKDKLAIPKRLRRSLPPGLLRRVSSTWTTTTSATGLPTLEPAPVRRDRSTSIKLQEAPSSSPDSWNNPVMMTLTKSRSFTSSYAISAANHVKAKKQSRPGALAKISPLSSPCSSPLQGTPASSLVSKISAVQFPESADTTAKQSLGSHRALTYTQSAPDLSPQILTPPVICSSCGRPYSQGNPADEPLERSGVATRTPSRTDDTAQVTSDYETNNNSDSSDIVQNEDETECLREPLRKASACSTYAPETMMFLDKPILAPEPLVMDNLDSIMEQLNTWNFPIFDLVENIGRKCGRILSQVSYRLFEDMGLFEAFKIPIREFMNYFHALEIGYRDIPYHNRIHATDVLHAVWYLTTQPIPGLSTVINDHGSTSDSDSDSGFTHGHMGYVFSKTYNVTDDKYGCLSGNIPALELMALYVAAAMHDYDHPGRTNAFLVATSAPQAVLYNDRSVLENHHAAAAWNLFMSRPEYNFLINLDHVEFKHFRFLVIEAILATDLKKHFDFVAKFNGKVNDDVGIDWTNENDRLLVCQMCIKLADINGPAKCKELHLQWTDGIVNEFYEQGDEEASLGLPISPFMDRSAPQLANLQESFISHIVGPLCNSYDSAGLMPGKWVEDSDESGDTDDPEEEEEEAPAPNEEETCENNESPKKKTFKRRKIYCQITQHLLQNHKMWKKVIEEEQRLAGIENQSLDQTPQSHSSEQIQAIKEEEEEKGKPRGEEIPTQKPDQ

Homo sapiens = species: Homo sapiens; experiment: Selectivity index, ratio of IC50 for human recombinant PDE7A1 to IC50 for human recombinant PDE3A
Summary of the method: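 Ratio of IC50 values for PDE7A1 and PDE3A, each obtained by scintillation proximity assay with [3H]cAMP for 20 min at 30 °C.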

[9] = Cytotoxicity against rat microglia cells at 5 to 10 uM after 16 hrs by MTT assay; assay type: cell-based; summary of the method: as §3
Microglia [10] = experiment: Antiinflammatory activity in rat microglia cells assessed as inhibition of LPS-induced nitrite production at 5 to 10 uM incubated for 1 hr prior to LPS-challenge measured after 24 hrs by Griess method; assay type: functional, cell-based; summary of the method: as §2
[11] = molecular target: T3, cGMP-inhibited 3',5'-cyclic phosphodiesterase 3A; experiment: Inhibition of human recombinant PDE3A-mediated [3H]cAMP hydrolysis at 10 uM after 20 mins by scintillation proximity assay; summary of the method: as §1
[12] = molecular target: T1, High affinity 3',5'-cyclic-AMP phosphodiesterase 7A; experiment: Inhibition of PDE7A1

Compound: CCOc1cc(COC(=O)c2ccc(-c3ccc(Cl)cc3Cl)o2)cc(OCC)c1OCC
inhibition [1]: 31.1%

Compound: Cc1ccc([N+](=O)[O-])cc1S(=O)(=O)N(C)C
IC50 [2]: 90 nM | Activity (Astrocyte [3]): Active | inhibition [4]: Active | Activity (Microglia [5]): Active

Compound: CCOc1cc(C(=O)OCc2ccc(-c3ccc(Cl)cc3Cl)o2)cc(OCC)c1OCC
inhibition [1]: 3.7%

Compound: CC1CCCCC1NC(=O)C(c1ccccc1Cl)N(CCc1ccccc1Cl)C(=O)CCl (stereo unspecified)
IC50 [12]: 880 nM

Compound: CCOC(=O)c1sc(NC(=O)C(CC)OC(=O)C(CC(C)C)NC(=O)c2ccccc2)nc1C (stereo unspecified)
IC50 [12]: 860 nM

Compound: COc1ccc(C2CNC(=O)C2)cc1OC1CCCC1 (stereo unspecified)
Activity (Astrocyte [3]): Active | Activity (Microglia [5]): Active

Compound: CCOc1cc(C(=O)OCc2ccc(-c3ccc([N+](=O)[O-])cc3)o2)cc(OCC)c1OCC
inhibition [1]: 39.9%

The next lines start with results.

inhibition [1]: 10%
Compound: COc1cc(COC(=O)c2ccco2)cc(OC)c1OC

inhibition [1]: 30.8%
Compound: CCOc1cc(COC(=O)c2ccc(-c3ccccc3)o2)cc(OCC)c1OCC

inhibition [1]: 34.6%
Compound: COc1cc(COC(=O)c2ccc(-c3ccccc3Cl)o2)cc(OC)c1OC

IC50 [2]: 14100 nM | IC50 [8]: 3400 nM | Ratio IC50 (Homo sapiens): 4.15 | inhibition [1]: 48% | inhibition [11]: 57.1%
Compound: COc1cc(COC(=O)c2ccc(-c3ccc([N+](=O)[O-])cc3)o2)cc(OC)c1OC
Activity (Astrocyte [6]): Active | Activity [7]: Non-toxic | Activity [9]: Non-toxic | Activity (Microglia [10]): Active

inhibition [1]: 29.2%
Compound: CCOc1cc(COC(=O)c2ccc(-c3ccc([N+](=O)[O-])cc3)o2)cc(OCC)c1OCC

inhibition [1]: 24.4%
Compound: COc1cc(C(=O)OCc2ccc(-c3ccc(Cl)cc3Cl)o2)cc(OC)c1OC

inhibition [1]: 38.3%
Compound: COc1cc(COC(=O)c2ccc(-c3ccc(Cl)cc3Cl)o2)cc(OC)c1OC

inhibition [1]: 23.5%
Compound: COc1cc(CNC(=O)c2ccc(-c3cccc(C(F)(F)F)c3)o2)cc(OC)c1OC

IC50 [2]: 2630 nM | IC50 [8]: 1800 nM | Ratio IC50 (Homo sapiens): 1.44 | inhibition [1]: 54.9% | inhibition [11]: 74.9%
Compound: COc1cc(COC(=O)c2ccc(-c3ccccc3C(F)(F)F)o2)cc(OC)c1OC
Activity (Astrocyte [6]): Active | Activity [7]: Non-toxic | Activity [9]: Non-toxic | Activity (Microglia [10]): Active
